Series [1] is described as follows: CD spectroscopy, peptide and LUVs in the same cuvette. As to conditions: for Θ222, same cell: pH 7.0, ~25°C, error est. 10%. It is filed as physicochemical. The method in brief:
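Lipid dried from chloroform under nitrogen, then under vacuum overnight. It was hydrated in 10 mM potassium phosphate pH 7.0, vortexed, and extruded 10× under nitrogen through two stacked 0.1-μm polycarbonate filters to give LUVs. Peptide and vesicles shared one cuvette, 1-mm path. 10–30 scans, 190–260 nm, ~25°C. A vesicle-only spectrum was subtracted. Ellipticity was converted to per-residue values.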

The conditions of series [2]: monomolecular, ref Scholtz et al. [1991]; cited from earlier work.
Series [3] in a line: CD spectroscopy, two-cuvette experiment. It is filed as physicochemical. As to conditions: error est. 10%. The method in brief:
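Two-cuvette setup: test peptide solution in cell 1 and POPC LUV suspensions in cell 2, in the light path together. LUVs were extruded through 0.1-μm filters in 10 mM potassium phosphate pH 7.0. Peptide concentration was set by UV absorbance (tyrosine ε274nm 1,440 M−1 cm−1). 10–30 scans, 190–260 nm, 1-mm path, ~25°C. Ellipticity was expressed per residue.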

The nature of series [4]: CD of Annexin B12 in solution and bound to LUVs. It is filed as physicochemical. The conditions noted are these: bound to LUVs in the presence of Ca^2+.

Peptide text beside a SMILES is read from it.

Regarding `CC(=O)N[C@@H](Cc1ccc(O)cc1)C(=O)N[C@@H](C)C(=O)N[C@@H](CCC(=O)O)C(=O)N[C@@H](C)C(=O)N[C@@H](C)C(=O)N[C@@H](CCCCN)C(=O)N[C@@H](C)C(=O)N[C@@H](C)C(=O)N[C@@H](CCC(=O)O)C(=O)N[C@@H](C)C(=O)N[C@@H](C)C(=O)N[C@@H](CCCCN)C(=O)N[C@@H](C)C(=O)N[C@@H](C)C(=O)N[C@@H](CCC(=O)O)C(=O)N[C@@H](C)C(=O)N[C@@H](C)C(=O)N[C@@H](CCCCN)C(=O)N[C@@H](C)C(=O)N[C@@H](C)C(=O)N[C@@H](CCC(=O)O)C(=O)N[C@@H](C)C(=O)N[C@@H](C)C(=O)N[C@@H](CCCCN)C(=O)N[C@@H](C)C(=O)N[C@@H](Cc1ccccc1)C(N)=O` [Ac-Y(AEAAKA)4F-NH2] (Ac-YAEAAKAAEAAKAAEAAKAAEAAKAF-NH2), the “molar ellipticity of the peptide” value in series [1] (25°C, buffer with LUVs up to 7 mM, 40 μM peptide) is −20(±0.5) × 10^3 deg cm^2 dmol^−1. In addition, the “Θ222, same cell” value in series [1] (+0.25 mM POPC LUVs in same cuvette, 40 μM peptide) was −20,100 deg cm^2 dmol^−1; in series [1] (+3 mM POPC LUVs in same cuvette, 40 μM peptide), −19,800 deg cm^2 dmol^−1; in series [1] (+5 mM POPC LUVs in same cuvette, 40 μM peptide), −19,700 deg cm^2 dmol^−1; in series [1] (+7 mM POPC LUVs in same cuvette, 40 μM peptide) it was −19,700 deg cm^2 dmol^−1. For the same molecule, the “binding to POPC vesicles” value in series [1] (same-cuvette versus two-cuvette CD spectra, LUVs up to 7 mM) is recorded as “does not bind to POPC vesicles”. Besides, the “α-helical content in buffer” value in series [2] is ~ 60%. The “Θ222, two cells” value in series [3] (+3 mM POPC LUVs in separate cuvette, peptide in buffer (40 μM)) is given as −20,100 deg cm^2 dmol^−1; in series [3] (+5 mM POPC LUVs in separate cuvette, peptide in buffer (40 μM)), −20,100 deg cm^2 dmol^−1; in series [3] (+7 mM POPC LUVs in separate cuvette, peptide in buffer (40 μM)) it was −19,900 deg cm^2 dmol^−1; in series [3] (no lipid, peptide in buffer (40 μM) in cell 1, ~25°C), −20,300 deg cm^2 dmol^−1.

B1: Annexin B12 (protein, UniProt P26256 1-316, looked up)
Annexin-B12: MVVQGTVKPHASFNSREDAETLRKAMKGIGTDEKSITHILATRSNAQRQQIKTDYTTLFGKHLEDELKSELSGNYEAAALALLRKPDEFLAEQLHAAMKGLGTDENALIDILCTQSNAQIHAIKAAFKLLYKEDLEKEIISETSGNFQRLLVSMLQGGRKEDEPVNAAHAAEDAAAIYQAGEGQIGTDESRFNAVLATRSYPQLHQIFHEYSKISNKTILQAIENEFSGDIKNGLLAIVKSVENRFAYFAERLHHAMKGLGTSDKTLIRILVSRSEIDLANIKETFQAMYGKSLYEFIADDCSGDYKDLLLQITGH
Regarding B1, the “CD spectrum, aqueous versus LUV-associated” value in series [4] is “essentially the same CD spectrum”.

The values are drawn from publication PMC2938439 (The Journal of Membrane Biology, 2010).
